STEP block: inhibitors of human striatal-enriched phosphatase STEP. inhibition, % at 20 µM. AID 588621. recombinant STEP, OMFP fluorogenic substrate, fluorescence. P54829. 360,000 tested, 0.25% active;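 active = inhibition at 20 µM, scaled per plate between control wells, above about 37%, limit read from the data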;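 also: 0% = DMSO with enzyme and substrate and 100% = substrate only without enzyme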
Target sequence (P54829 whole entry, looked up): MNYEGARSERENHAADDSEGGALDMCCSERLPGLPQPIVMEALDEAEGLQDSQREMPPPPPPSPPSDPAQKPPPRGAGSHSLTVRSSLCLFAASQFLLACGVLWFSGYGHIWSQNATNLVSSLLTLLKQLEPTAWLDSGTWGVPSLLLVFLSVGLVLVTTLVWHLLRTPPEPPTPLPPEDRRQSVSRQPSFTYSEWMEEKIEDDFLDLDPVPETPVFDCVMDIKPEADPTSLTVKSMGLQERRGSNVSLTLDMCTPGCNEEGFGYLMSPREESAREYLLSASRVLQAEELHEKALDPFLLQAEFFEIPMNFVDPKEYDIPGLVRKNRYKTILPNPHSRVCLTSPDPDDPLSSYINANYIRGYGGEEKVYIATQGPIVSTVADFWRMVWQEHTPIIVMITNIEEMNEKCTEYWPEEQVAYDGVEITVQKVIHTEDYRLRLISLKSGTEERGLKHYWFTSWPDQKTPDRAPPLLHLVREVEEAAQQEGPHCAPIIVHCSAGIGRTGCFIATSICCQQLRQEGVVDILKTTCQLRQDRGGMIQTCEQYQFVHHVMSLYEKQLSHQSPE
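Test system: STEP tyrosine phosphatase / Reagent: OMFP at 25 µM / Doses: 20 µM, 1% DMSO / Read-out: percent inhibition scaled to no-enzyme and uninhibited-enzyme controls, plate-pattern corrected / Detection: FITC-channel fluorescence of OMFP product / Medium: Bis-Tris buffer pH 6.0, 2.5 mM DTT, 0.005% Tween 20 / Schedule: 20 min at room temperature, dark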
rCAG RNA binder: binds r(CAG) RNA repeats; r(CAG) RNA repeat, TO-PRO-1 dye displacement fluorescence; inhibition, % at 3 µM; 370,000 tested, 1.3% active;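 active = inhibition above the plate cutoff, the mean of all test compounds on that plate plus 3 SD, cut at about 35% in these data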;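 also: 0% = DMSO alone and 100% = 100 µM mitoxantrone as full dye displacement; higher means more dye released from RNA so lower well fluorescence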
NadD block: NadD (S. aureus) enzyme inhibition. purified NadD enzyme, colorimetric absorbance read-out. inhibition, % at 20 µM. 360,000 tested, 0.78% active. AID 602399; in the data active = inhibition above about 26%
Scp1 inh: Scp-1 (human) phosphatase inhibition; Recombinant Scp1, phosphopeptide, malachite green phosphate absorbance; inhibition, % at 20 µM; 340,000 tested, 0.88% active; AID 493091;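 active = inhibition above about 50% at 20 µM, limit read from the data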;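 also: plate controls were DMSO wells with enzyme for no effect and wells lacking enzyme for full effect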
Target sequence (Q9GZU7 76-261 limits assumed): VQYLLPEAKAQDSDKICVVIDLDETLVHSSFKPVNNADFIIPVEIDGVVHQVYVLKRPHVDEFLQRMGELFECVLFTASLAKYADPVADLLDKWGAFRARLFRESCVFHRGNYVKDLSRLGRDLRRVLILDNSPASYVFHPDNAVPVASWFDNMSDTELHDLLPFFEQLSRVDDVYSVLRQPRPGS
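Test system – truncated SCP-1 phosphatase (76-261aa) · Reagent – Phosphorylated 17-residue peptide substrate · Incubation – 45 min room-temperature reaction, 5 min colour, 30 min stabiliser · Detection – colorimetric phosphate reagent with accelerator and stabiliser, absorbance at 630 nm · Measure – % inhibition at 20 µM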
LMPTP block: blocks human LMPTP phosphatase; recombinant LMPTP-A, OMFP fluorogenic substrate, fluorescence intensity; 360,000 tested, 0.22% active; inhibition, % at 20 µM;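 active = compounds that cut the enzyme signal by at least half of the control window in the single-dose screen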;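 also: plate controls were DMSO wells with enzyme plus substrate for no effect and substrate without enzyme for full effect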
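Assay system: LMPTP-A phosphatase enzyme | Input: 0.625 nM enzyme | Also added: Fluorogenic phosphatase substrate OMFP at 400 µM final | Compound dosing: One test concentration per compound, 20 µM, with 3% DMSO overall | Schedule: 50 min enzyme reaction at room temperature, protected from light | Signal: Fluorescence intensity | Benchmarks: no-enzyme and uninhibited controls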
rCAG binder conf: r(CAG) RNA repeat binding, confirmation. shares compounds with rCAG RNA binder. TO-PRO-1 dye displacement fluorescence. inhibition, % at 3 µM. 4,300 tested, 70% active;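 active = inhibition above a per-plate cutoff, the mean inhibition of sample wells plus 3 SD, cut at about 35% in these data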;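 also: loss of TO-PRO-1 fluorescence as compound displaces dye from 1x1 AA loop RNA; 0% = DMSO only wells and 100% = 100 µM mitoxantrone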
DNA CAG counter: counter-screen for rCAG RNA binders: DNA CAG dye complex inhibitors | shares compounds with rCAG RNA binder | d(CAG) DNA oligo TO-PRO-1 dye displacement, fluorescence | inhibition, % at 3 µM | 4,300 tested, 94% active;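 active = inhibition above its plate's cutoff, the mean test-well inhibition plus 3 SD, cut at about 4.8% in these data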;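 also: 0% = DNA dye mix with DMSO and 100% = 100 µM mitoxantrone; hits displace the dye from DNA and so lower well fluorescence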
dCAG dye DR: DNA CAG dye complex inhibition, dose response counter-screen. shares compounds with rCAG RNA binder. DNA CAG/GTC duplex TO-PRO-1 dye displacement fluorescence. IC50, µM. 250 tested, 20% active. AID 686960; in the data active = IC50 below about 10 µM
* hit, by the source's call; i = inactive; · = not tested or not shown. An excerpt weighted towards active compounds, which were near 2.6% of everything screened.

SMILES	STEP block	rCAG RNA binder	NadD block	Scp1 inh	LMPTP block	rCAG binder conf	DNA CAG counter	others
COc1ccc(N2CCN(C(=O)c3cc4c(s3)CCCCC4)CC2)cc1	2.4	1.6	4.3	-0.7	3.5	·	·
O=C(CCN1C(=O)/C(=C\c2ccccc2F)SC1=S)Nc1ccc(C(=O)O)c(O)c1	0.9	93.9*	15.9	·	2.0	83.8*	60.2*
COc1cc(C)ccc1S(=O)(=O)NC(=O)Cn1nnc(COc2ccc3c(c2)CCCC3)c1C	0.5	47.8*	4.2	·	-1.3	41.8*	11.8*
CCN1CCCCC(NC(=O)c2ccc(F)c(F)c2)C1=O (centres undefined)	·	-0.3	·	·	·	·	·
O=C(COc1ccc(Cl)cc1)Nc1cc(NC(=O)COc2ccc(Cl)cc2)cc(C(=O)O)c1	0.0	73.8*	0.4	-9.4	2.2	82.2*	48.2*
CC(C)(C)c1ccc(-c2nnc(SCC(=O)Nc3ccc(S(=O)(=O)Nc4nccs4)cc3)n2Cc2ccco2)cc1	·	51.0*	·	·	·	46.6*	19.5*
Cc1ccc(N=C2NC(=O)/C(=C\c3ccco3)S2)cc1	-4.8	42.0*	3.4	7.1	2.0	33.7	15.4*
COc1ccc(/C=N/NC(=O)c2cc(-c3ccccc3)nc3ccccc23)c(C(=O)O)c1OC	-2.9	16.3	1.2	-4.0	-1.4	·	·
O=C(O)/C(CC(=O)c1ccc(Cl)cc1)=N/Nc1ccc([N+](=O)[O-])cc1[N+](=O)[O-]	1.5	91.7*	7.8	9.0	5.8	89.5*	66.1*
Cn1cccc1C(=O)N1CCN(S(=O)(=O)c2ccc([N+](=O)[O-])cc2)CC1	·	3.1	·	·	·	·	·
O=C(COc1cccc2ccccc12)Nc1ccc(Cl)cc1C(=O)O	3.9	68.0*	-1.3	-8.3	0.4	66.2*	18.8*
CC(C)(C)c1ccc(CC(=O)N2CCC2(C)C(=O)NS(=O)(=O)c2cccc(Cl)c2)cc1 (centres undefined)	-6.1	54.9*	2.6	·	-1.6	49.3*	15.9*
COc1ccc2cc(-c3cccc4[nH]cc(C)c34)ccc2c1	·	9.3	·	·	·	·	·
O=C(c1cc(F)cc(F)c1)N1CCCC(c2nc(-c3cccs3)no2)C1 (centres undefined)	·	1.7	·	·	·	·	·
COc1ccc(NC(=O)Nc2ccc3c(c2)C(=O)N([C@H](C)CO)C[C@H](C)[C@H](CN(C)Cc2ccc(C(=O)O)cc2)OCCCC[C@@H](C)O3)cc1	2.6	36.9*	15.7	·	-3.7	41.5*	10.4*
COc1ccc(-c2csc(NC(=O)C3CCN(c4ncnc5sc(C)c(C)c45)CC3)n2)cc1OC	-1.6	12.2	8.7	7.5	3.6	·	·
CCCS(=O)(=O)c1c(S(=O)(=O)CCC)c2c(N)cccn2c1C(=O)c1ccc(Br)cc1	-5.6	52.2*	26.5	-4.9	2.5	20.8	11.2*
CC(C)C[C@H]1COc2cccc(F)c2S(=O)(=O)N1Cc1cn(Cc2ccco2)nn1	·	2.3	·	·	·	·	·
Nc1nc2c(c(=O)[nH]1)C(c1ccccc1)C1=C(N2)c2ccccc2C1=O (centres undefined)	0.9	61.8*	0.2	-4.3	9.0	32.1	26.6*
COC(=O)[C@]12C[C@H](CC(=O)NCc3cccs3)C(=O)N(Cc3ccc(Cl)cc3Cl)C1=C[C@H](C1CCCC1)O[C@@H]2C	·	7.9	·	·	·	·	·
O=C1/C(=C\c2ccccc2)SC(=S)N1CCC(=O)N1CCCCC1CCO (centres undefined)	-1.3	-2.8	-0.5	-6.9	0.2	·	·
Cn1nc([N+](=O)[O-])c(C(C#N)c2ccccn2)c(Cl)c1=O (centres undefined)	2.5	5.4	3.4	-0.9	1.0	·	·
O=C(NC1=NCCS1)C1CCN(S(=O)(=O)c2ccc(Cl)cc2)CC1	2.3	2.9	-3.4	3.2	0.5	·	·
Cc1cc(/C=C2\SC(=S)NC2=O)c(C)n1-c1ccc(O)cc1	-5.6	48.8*	28.9	-11.7	2.3	42.5*	14.3*
CCCc1cc(=O)[nH]c(SCC(=O)Nc2cc(S(=O)(=O)N3CCCCC3)ccc2Cl)n1	-3.8	40.9*	14.1	-2.4	0.4	35.0*	11.0*
SMILES	STEP block	rCAG RNA binder	NadD block	Scp1 inh	LMPTP block	rCAG binder conf	DNA CAG counter	others
CCCS(=O)(=O)c1c(S(=O)(=O)CCC)c2c(N)cccn2c1C(=O)c1ccc(F)cc1	1.0	45.2*	12.0	-8.7	0.8	21.4	10.1*
CCOC(=O)N1CCC(=NNC(=O)c2cc3ccccc3cc2O)CC1	5.3	36.6*	4.6	-17.2	-0.4	15.3	10.9*
CC1(C(=O)NS(=O)(=O)c2ccc(C#N)cc2)CCN1C(=O)C1(c2ccc(Cl)cc2)CCC1 (centres undefined)	-0.4	15.4	-3.1	·	-1.9	·	·
CCOC(=O)c1sc(N=NC2=C(O)CCCC2=O)c(C(=O)OCC)c1C	4.4	56.9*	37.5*	26.4	39.3	32.7	16.6*
O=C(CSc1nnc(-c2ccccc2F)n1C1CCCCC1)Nc1cc(C(=O)O)ccc1Cl	-1.4	38.3*	2.6	-0.1	-1.3	33.7	6.9*
C[C@H](CO)N1C[C@H](C)[C@@H](CN(C)C(=O)Nc2ccc3c(c2)OCO3)Oc2c(NC(=O)C3CC3)cccc2C1=O	0.6	3.5	-0.1	-1.9	-0.4	·	·
O=[N+]([O-])c1ccc(O)c(C=Nc2ccc3c(c2)OCO3)c1	1.6	7.9	3.2	-15.5	0.3	·	·
COc1cc(/C=C2\SC(=O)N(CC(=O)Nc3cccc(C)c3)C2=O)ccc1OC(C)C(=O)O (centres undefined)	0.4	53.7*	-5.3	-20.4	0.4	43.7*	14.0*
N#Cc1ccc(NCCCN2CCC(C(O)(c3ccccc3)c3ccccc3)CC2)cc1	·	-0.8	·	·	·	·	·
Cc1cc(C)nc(NS(=O)(=O)c2ccc(NC(=O)c3cc(-c4ccccc4)nc4ccccc34)cc2)n1	-3.4	48.7*	25.8	-1.0	3.2	61.6*	24.7*
Cc1c(Br)c(O)c(Br)c2sc(=O)oc12	22.1	92.4*	2.6	-2.0	2.4	42.3*	21.4*	dCAG dye DR=>29.9
O=C(O)c1cccc(S(=O)(=O)Nc2ccc(-c3ccccc3)cc2)c1	9.0	17.5	-1.6	-1.1	-0.7	·	·
Cc1nn(C)cc1/C=C1\SC(=S)NC1=O	0.4	-1.4	1.2	-3.4	-0.5	·	·
CCCCNC(=O)C[C@H]1C[C@@]2(C(=O)OC)C(=C[C@H](C3CCCC3)O[C@@H]2C)N(Cc2ccc(Cl)cc2Cl)C1=O	·	4.0	·	·	·	·	·

Compound activity from PubChem.
